Source: ChEMBL document CHEMBL1123091, “Synthesis and antiviral evaluation of nucleosides of 5-methylimidazole-4-carboxamide” (J Med Chem, 1985)
Converted amounts (≈) assume the structure as drawn.

Experiments:
[1] = Compound was tested for antiviral activity in HeLa Cell cultures, against vesicular stomatitis virus (VSV); type: ADME, organism-based; settings: read-out: Tox50
Procedure, shortened: (§1)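 HeLa cells grown to confluency in petri dishes, then infected (or mock-infected) with VSV at 0.01 PFU/cell. Test compound added at a range of concentrations.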

[2] = tested on: Vesicular stomatitis virus; assay: Compound was tested for antiviral activity in HeLa Cell cultures, against vesicular stomatitis virus (VSV), cytopathic effect induced by the virus (CPE); type: functional; procedure, shortened: as §1
Human alphaherpesvirus 1 [3] = assay: Compound was tested for antiviral activity in HeLa Cell cultures, against herpes simplex virus type 1 (HSV-1), cytopathic effect induced by the virus (CPE); type: functional
Procedure, shortened: (§2)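 HeLa cells grown to confluency in petri dishes, then infected (or mock-infected) with HSV-1 at 0.5 PFU/cell. Test compound added at a range of concentrations.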

[4] = Compound was tested for antiviral activity in HeLa Cell cultures, against herpes simplex virus type 1 (HSV-1); type: organism-based; settings: human alphaherpesvirus 1, HeLa cell cultures; read-out: Tox50; procedure, shortened: as §2
Human alphaherpesvirus 1 [5] = assay: Compound was tested for antiviral activity in HeLa Cell cultures, against herpes simplex virus type 1 (HSV-1) expressed as cytopathic effect induced by the virus (CPE); type: functional; procedure, shortened: as §2
[6] = Compound was tested for antiviral activity in HeLa Cell cultures against vesicular stomatitis virus (VSV); type: ADME, organism-based; settings: read-out: Tox50; procedure, shortened: as §1
[7] = Compound was tested for antiviral activity in HeLa Cell cultures against herpes simplex virus type 1 (HSV-1); type: organism-based; settings: human alphaherpesvirus 1, HeLa cell cultures; read-out: Tox50; procedure, shortened: as §2
[8] = tested on: Vesicular stomatitis virus; assay: Compound was tested for antiviral activity in HeLa Cell cultures, against vesicular stomatitis virus (VSV) expressed as cytopathic effect induced by the virus (CPE); type: functional; procedure, shortened: as §1

**Q.** For `Cc1c(C(N)=O)ncn1[C@@H]1C[C@H](O)[C@@H](CO)O1`, which CC50 [1] is on record?
**A.** > 400 µg/mL

**Q.** What about the CPE50 [2] of the same compound?
**A.** 150 µg/mL

**Q.** What about the CPE50 (Human alphaherpesvirus 1 [3]) of the same compound?
**A.** >200 µg/mL

**Q.** What about the CC50 [4] of the same compound?
**A.** > 200 µg/mL

**Q.** For `Cc1c(C(N)=O)ncn1[C@H]1C[C@H](O)[C@@H](CO)O1`, which CPE50 (Human alphaherpesvirus 1 [5]) is on record?
**A.** 150 µg/mL

**Q.** What about the CC50 [6] of the same compound?
**A.** > 400 µg/mL

**Q.** And the CC50 [7]?
**A.** 300 µg/mL (≈ 1240 µM)

**Q.** And the CPE50 [8]?
**A.** 150 µg/mL

**Q.** Which CPE50 (Human alphaherpesvirus 1 [3]) does the source give for `Cc1[nH]cnc1C(N)=O` here?
**A.** >200 µg/mL

**Q.** What about the CC50 [4] of the same compound?
**A.** > 200 µg/mL

**Q.** For `Cc1c(C(N)=O)ncn1COCCO`, which CC50 [1] is on record?
**A.** > 200 µg/mL

**Q.** What about the CPE50 [2] of the same compound?
**A.** 180 µg/mL

**Q.** What about the CPE50 (Human alphaherpesvirus 1 [3]) of the same compound?
**A.** >200 µg/mL

**Q.** And the CC50 [4]?
**A.** > 200 µg/mL

**Q.** What does the source list for `Cc1c(C(N)=O)ncn1C1O[C@H](CO)[C@@H](O)[C@H]1O` (some centres not stated)?
**A.** CC50 [1]: > 400 µg/mL; CPE50 [2]: 125 µg/mL; CPE50 (Human alphaherpesvirus 1 [3]): 75 µg/mL; CC50 [4]: > 400 µg/mL

**Q.** For `NC(=O)c1ncn([C@@H]2O[C@H](CO)[C@@H](O)[C@H]2O)n1` [RIBAVIRIN], which CC50 [1] is on record?
**A.** 400 µg/mL (≈ 1640 µM)

**Q.** What about the CPE50 [2] of the same compound?
**A.** 15 µg/mL

**Q.** What about the CPE50 (Human alphaherpesvirus 1 [3]) of the same compound?
**A.** 75 µg/mL

**Q.** What about the CC50 [4] of the same compound?
**A.** 400 µg/mL (≈ 1640 µM)
